# Experimental data: ChEMBL document CHEMBL4350961, “Discovery of Pyrrolo[3,2- d]pyrimidin-4-one Derivatives as a New Class of Potent and Cell-Active Inhibitors of P300/CBP-Associated Factor Bromodomain” (J Med Chem, 2019)
# Activity calls are given as the source filed them. No cut-off for these calls is given here.
# Assays:
# [1] = tested on: MEF; experiment: Effect on Myh3 gene expression in MEF cells at 2.5 uM measured after 48 hrs by RNA-sequencing analysis relative to control; assay type: functional, Mus musculus
# In short: (§1)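 Mouse embryonic fibroblasts treated 48 h; negative-control enantiomer at 2.5 µM, DMSO as blank. Total RNA extracted with TRIzol, checked by NanoDrop, then RNA-seq with n = 3 per set. Genes called changed at >1.5-fold with p < 0.05 against blank.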
# [2] = tested on: MEF; experiment: Effect on Clec5a gene expression in MEF cells at 2.5 uM measured after 48 hrs by RNA-sequencing analysis relative to control; assay type: functional, Mus musculus; in short: as §1
# [3] = tested on: MEF; experiment: Effect on Icos gene expression in MEF cells at 2.5 uM measured after 48 hrs by RNA-sequencing analysis relative to control; assay type: functional, Mus musculus; in short: as §1
# [4] = tested on: MEF; experiment: Effect on Tfap4 gene expression in MEF cells at 2.5 uM measured after 48 hrs by RNA-sequencing analysis relative to control; assay type: functional, Mus musculus; in short: as §1
# [5] = tested on: MEF; experiment: Effect on Tnnt2 gene expression in MEF cells at 2.5 uM measured after 48 hrs by RNA-sequencing analysis relative to control; assay type: functional, Mus musculus; in short: as §1
# [6] = tested on: MEF; experiment: Effect on Gucy1a3 gene expression in MEF cells at 2.5 uM measured after 48 hrs by RNA-sequencing analysis relative to control; assay type: functional, Mus musculus; in short: as §1
# [7] = tested on: MEF; experiment: Effect on LL6 gene expression in MEF cells at 2.5 uM measured after 48 hrs by RNA-sequencing analysis relative to control; assay type: functional, Mus musculus; in short: as §1
# [8] = tested on: MEF; experiment: Effect on Snhg11 gene expression in MEF cells at 2.5 uM measured after 48 hrs by RNA-sequencing analysis relative to control; assay type: functional, Mus musculus; in short: as §1
# [9] = tested on: MEF; experiment: Effect on Ooep gene expression in MEF cells at 2.5 uM measured after 48 hrs by RNA-sequencing analysis relative to control; assay type: functional, Mus musculus; in short: as §1
# [10] = tested on: MEF; experiment: Effect on Erv3 gene expression in MEF cells at 2.5 uM measured after 48 hrs by RNA-sequencing analysis relative to control; assay type: functional, Mus musculus; in short: as §1
# [11] = tested on: MEF; experiment: Effect on Pyhin1 gene expression in MEF cells at 2.5 uM measured after 48 hrs by RNA-sequencing analysis relative to control; assay type: functional, Mus musculus; in short: as §1
# [12] = tested on: MEF; experiment: Effect on Tnfsf15 gene expression in MEF cells at 2.5 uM measured after 48 hrs by RNA-sequencing analysis relative to control; assay type: functional, Mus musculus; in short: as §1
# [13] = tested on: MEF; experiment: Effect on S100a8 gene expression in MEF cells at 2.5 uM measured after 48 hrs by RNA-sequencing analysis relative to control; assay type: functional, Mus musculus; in short: as §1
# [14] = tested on: MEF; experiment: Effect on Fmn2 gene expression in MEF cells at 2.5 uM measured after 48 hrs by RNA-sequencing analysis relative to control; assay type: functional, Mus musculus; in short: as §1
# [15] = target: T1, Histone acetyltransferase KAT2B (Homo sapiens, UniProt Q92831); experiment: Binding affinity to human N-terminal His-tagged PCAF by isothermal titration calorimetry
# Target sequence in this assay (Q92831 whole entry, the tested form may be a part): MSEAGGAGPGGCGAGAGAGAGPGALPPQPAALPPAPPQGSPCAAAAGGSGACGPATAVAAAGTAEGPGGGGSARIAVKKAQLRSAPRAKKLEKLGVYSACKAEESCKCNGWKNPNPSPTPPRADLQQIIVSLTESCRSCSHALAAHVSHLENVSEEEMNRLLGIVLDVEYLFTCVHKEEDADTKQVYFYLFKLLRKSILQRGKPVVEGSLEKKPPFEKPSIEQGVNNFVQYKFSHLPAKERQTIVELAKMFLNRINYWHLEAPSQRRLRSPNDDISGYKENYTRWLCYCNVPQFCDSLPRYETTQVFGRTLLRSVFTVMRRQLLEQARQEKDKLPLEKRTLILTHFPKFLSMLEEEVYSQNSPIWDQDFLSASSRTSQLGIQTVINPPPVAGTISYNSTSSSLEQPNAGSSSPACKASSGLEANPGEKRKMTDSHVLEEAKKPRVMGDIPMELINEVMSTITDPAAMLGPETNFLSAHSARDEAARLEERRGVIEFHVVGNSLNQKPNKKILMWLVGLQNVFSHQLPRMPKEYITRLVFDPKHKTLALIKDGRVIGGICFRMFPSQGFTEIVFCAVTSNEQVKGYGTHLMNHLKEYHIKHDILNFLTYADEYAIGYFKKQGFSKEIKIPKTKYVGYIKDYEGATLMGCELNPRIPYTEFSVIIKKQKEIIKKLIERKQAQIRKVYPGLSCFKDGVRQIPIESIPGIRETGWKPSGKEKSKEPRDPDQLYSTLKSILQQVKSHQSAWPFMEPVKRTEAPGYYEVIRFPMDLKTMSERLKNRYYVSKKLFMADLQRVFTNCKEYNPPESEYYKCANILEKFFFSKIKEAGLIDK
# [16] = target: T1, Histone acetyltransferase KAT2B; experiment: Inhibition of Halo-tagged histone H3.3 binding to N-terminal Nano luciferase-fused full-length PCAF (unknown origin) expressed in HEK293T cells co-expressing C-terminal Halo-tagged histone H3.3 measured after 18 hrs by 618 fluorescent ligand-based BRET assay; assay type: cell-based
# In short: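 HEK293T cells co-transfected with histone H3.3-HaloTag and PCAF-NanoLuc. After 20 h, cells replated at 2×10^5/ml in phenol red-free DMEM with 4% FBS, with or without 100 nM NanoBRET 618 ligand. Compound dilutions or DMSO added, then 18 h at 37 °C, 5% CO2. Nano-Glo substrate added; 610/460 nm ratio minus no-ligand blank, in mBU; n = 2 biological replicates.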
# [17] = tested on: MEF; experiment: Effect on H60b gene expression in MEF cells at 2.5 uM measured after 48 hrs by RNA-sequencing analysis relative to control; assay type: functional, Mus musculus; in short: as §1
# [18] = tested on: MEF; experiment: Effect on Unc5a gene expression in MEF cells at 2.5 uM measured after 48 hrs by RNA-sequencing analysis relative to control; assay type: functional, Mus musculus; in short: as §1
# [19] = tested on: MEF; experiment: Effect on Zfp551 gene expression in MEF cells at 2.5 uM measured after 48 hrs by RNA-sequencing analysis relative to control; assay type: functional, Mus musculus; in short: as §1
# [20] = tested on: MEF; experiment: Effect on Ttbk1 gene expression in MEF cells at 2.5 uM measured after 48 hrs by RNA-sequencing analysis relative to control; assay type: functional, Mus musculus; in short: as §1
# [21] = target: T1, Histone acetyltransferase KAT2B; experiment: Binding affinity to human N-terminal His-tagged PCAF assessed as change in melting temperature at 10 uM by SYPRO orange dye-based fluorescence assay
# In short: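 Thermal shift with His-tagged human bromodomain at 2 μM final in 10 mM HEPES pH 7.5, 500 mM NaCl. Compound at 10 μM final with 0.1% DMSO; SYPRO Orange at 1:1000. Equilibrated 3 min at 25 °C, then heated from 25 to 95 °C at 1 °C/min. Melting temperature shift taken from fluorescence; at least duplicate.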
# Target sequence in this assay (Q92831 whole entry, looked up, the tested form may be a part): as the sequence (Q92831 whole entry, the tested form may be a part) above
# [22] = tested on: MEF; experiment: Effect on Nuggc gene expression in MEF cells at 2.5 uM measured after 48 hrs by RNA-sequencing analysis relative to control; assay type: functional, Mus musculus; in short: as §1
# [23] = tested on: MEF; experiment: Effect on Dmrta2 gene expression in MEF cells at 2.5 uM measured after 48 hrs by RNA-sequencing analysis relative to control; assay type: functional, Mus musculus; in short: as §1
# [24] = tested on: MEF; experiment: Effect on Hkdc1 gene expression in MEF cells at 2.5 uM measured after 48 hrs by RNA-sequencing analysis relative to control; assay type: functional, Mus musculus; in short: as §1
# [25] = tested on: MEF; experiment: Effect on Erbb3 gene expression in MEF cells at 2.5 uM measured after 48 hrs by RNA-sequencing analysis relative to control; assay type: functional, Mus musculus; in short: as §1
# [26] = tested on: MEF; experiment: Effect on Klk9 gene expression in MEF cells at 2.5 uM measured after 48 hrs by RNA-sequencing analysis relative to control; assay type: functional, Mus musculus; in short: as §1
# [27] = tested on: MEF; experiment: Effect on Slitrk6 gene expression in MEF cells at 2.5 uM measured after 48 hrs by RNA-sequencing analysis relative to control; assay type: functional, Mus musculus; in short: as §1
# [28] = tested on: MEF; experiment: Effect on Gm3173 gene expression in MEF cells at 2.5 uM measured after 48 hrs by RNA-sequencing analysis relative to control; assay type: functional, Mus musculus; in short: as §1
# [29] = tested on: MEF; experiment: Effect on Bmp3 gene expression in MEF cells at 2.5 uM measured after 48 hrs by RNA-sequencing analysis relative to control; assay type: functional, Mus musculus; in short: as §1
# [30] = tested on: MEF; experiment: Effect on Kcnk10 gene expression in MEF cells at 2.5 uM measured after 48 hrs by RNA-sequencing analysis relative to control; assay type: functional, Mus musculus; in short: as §1
# [31] = tested on: MEF; experiment: Effect on Nr4a3 gene expression in MEF cells at 2.5 uM measured after 48 hrs by RNA-sequencing analysis relative to control; assay type: functional, Mus musculus; in short: as §1
# [32] = tested on: MEF; experiment: Effect on Cttnbp2 gene expression in MEF cells at 2.5 uM measured after 48 hrs by RNA-sequencing analysis relative to control; assay type: functional, Mus musculus; in short: as §1
# [33] = tested on: MEF; experiment: Effect on Slc26a7 gene expression in MEF cells at 2.5 uM measured after 48 hrs by RNA-sequencing analysis relative to control; assay type: functional, Mus musculus; in short: as §1
# [34] = tested on: MEF; experiment: Effect on Dlx4 gene expression in MEF cells at 2.5 uM measured after 48 hrs by RNA-sequencing analysis relative to control; assay type: functional, Mus musculus; in short: as §1
# [35] = tested on: MEF; experiment: Effect on Pkdrej gene expression in MEF cells at 2.5 uM measured after 48 hrs by RNA-sequencing analysis relative to control; assay type: functional, Mus musculus; in short: as §1
SMILES,fold change (FC) [1],fold change (FC) [2],fold change (FC) [3],fold change (FC) [4],fold change (FC) [5],fold change (FC) [6],fold change (FC) [7],fold change (FC) [8],fold change (FC) [9],fold change (FC) [10],fold change (FC) [11],fold change (FC) [12],fold change (FC) [13],fold change (FC) [14],Kd [15] [nM],inhibition [16],fold change (FC) [17],fold change (FC) [18],fold change (FC) [19],fold change (FC) [20],further results
CN1C[C@H](Nc2nc3cc[nH]c3c(=O)n2C)C[C@H](c2ccc3c(c2)OCCO3)C1,>1.5,>1.5,>1.5,>1.5,>1.5,>1.5,>1.5,>1.5,>1.5,>1.5,>1.5,>1.5,>1.5,>1.5,78,Dose-dependent effect,>1.5,>1.5,>1.5,>1.5,IC50 [16]: 118 nM; ΔTm [21]: 9.5 °C; fold change (FC) [22]: >1.5; fold change (FC) [23]: >1.5; fold change (FC) [24]: >1.5; fold change (FC) [25]: >1.5; fold change (FC) [26]: >1.5; fold change (FC) [27]: >1.5; fold change (FC) [28]: >1.5; fold change (FC) [29]: >1.5; fold change (FC) [30]: >1.5; fold change (FC) [31]: >1.5; fold change (FC) [32]: >1.5; fold change (FC) [33]: >1.5; fold change (FC) [34]: >1.5; fold change (FC) [35]: >1.5
CN1C[C@@H](Nc2nc3cc[nH]c3c(=O)n2C)C[C@@H](c2ccc3c(c2)OCCO3)C1,>1.5,>1.5,>1.5,>1.5,>1.5,>1.5,>1.5,>1.5,>1.5,>1.5,>1.5,>1.5,>1.5,>1.5,> 10000,inactive,>1.5,>1.5,>1.5,>1.5,ΔTm [21]: 0.7 °C; fold change (FC) [22]: >1.5; fold change (FC) [23]: >1.5; fold change (FC) [24]: >1.5; fold change (FC) [25]: >1.5; fold change (FC) [26]: >1.5; fold change (FC) [27]: >1.5; fold change (FC) [28]: >1.5; fold change (FC) [29]: >1.5; fold change (FC) [30]: >1.5; fold change (FC) [31]: >1.5; fold change (FC) [32]: >1.5; fold change (FC) [33]: >1.5; fold change (FC) [34]: >1.5; fold change (FC) [35]: >1.5
